In ChEMBL document CHEMBL1154778, “Synthesis and biological evaluation of C-5 methyl substituted 4-arylthio and 4-aryloxy-3-Iodopyridin-2(1H)-one type anti-HIV agents” (J Med Chem, 2009):

Key:
[1] = tested on: Human immunodeficiency virus 1; experiment: Antiviral activity against HIV-1 LAI harboring wild type reverse transcriptase infected in human MT4 cells after 5 days by MTT assay; assay type: functional, organism-based; details: Human immunodeficiency virus 1, LAI, MT4, 120 h
How it was run: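 MT4 cells were kept in RPMI 1640 with 10% fetal calf serum and antibiotics at 37 °C, 5% CO2. A range of compound concentrations was incubated with HIV-1 LAI at 200 CCID50/well and 30000 MT4 cells/well for 5 days at 37 °C. Cell viability was read by MTT, and IC50 was the concentration giving 50% infection versus the drug-free control.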

[2] = Selectivity index, ratio of CC50 for human MT4 cells to IC50 for HIV-1 LAI harboring wild type reverse transcriptase infected in human MT4 cells; assay type: functional
How it was run: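 Cytotoxicity was measured in mock-infected MT4 cultures (30000 cells/well) given the same compound concentration range, run in parallel with the infected cultures for 5 days at 37 °C, 5% CO2, with MTT viability. CC50 was the concentration reducing viability by 50% versus the drug-free control. SI was CC50 divided by IC50 against HIV-1 LAI.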

[3] = tested on: Human immunodeficiency virus 1; experiment: Antiviral activity against HIV1 HXB2 harboring K103N mutant reverse transcriptase infected in human MT4 cells after 5 days by MTT assay; assay type: functional, organism-based; details: Human immunodeficiency virus 1, HXB2, MT4, 120 h
How it was run: (§1)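 Mutant viruses were made by recombining the mutant PR-RT sequence into a PR-RT-deleted HIV-1 HXB2 proviral clone. MT4 cells were grown in RPMI 1640 with 10% FCS and antibiotics. Virus at 200 CCID50/well and 30000 cells/well were incubated with varied compound concentrations for 5 days at 37 °C, 5% CO2. MTT viability gave IC50, the concentration giving 50% infection versus the drug-free control.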

[4] = tested on: Human immunodeficiency virus 1; experiment: Antiviral activity against HIV1 HXB2 harboring Y181C mutant reverse transcriptase infected in human MT4 cells after 5 days by MTT assay; assay type: functional, organism-based; details: Human immunodeficiency virus 1, HXB2, MT4, 120 h; how it was run: as §1
[5] = tested on: Human immunodeficiency virus 1; experiment: Antiviral activity against HIV1 HXB2 harboring Y188L mutant reverse transcriptase infected in human MT4 cells after 5 days by MTT assay; assay type: functional, organism-based; details: Human immunodeficiency virus 1, HXB2, MT4, 120 h; how it was run: as §1

Cc1cc(C)cc(Oc2c(CSCc3ccccc3)c(C)[nH]c(=O)c2I)c1
IC50 [1]: 6.3 nM | Ratio CC50/IC50 [2]: >15849 | IC50 [3]: 7.94 nM | IC50 [4]: 15.8 nM | IC50 [5]: 31.6 nM

Cc1cc(C)cc(Oc2c(-n3ccnc3C#N)c(C)[nH]c(=O)c2I)c1
IC50 [1]: 6.3 nM | Ratio CC50/IC50 [2]: >15848 | IC50 [3]: 12.5 nM | IC50 [4]: 39.8 nM | IC50 [5]: 125 nM

Cc1cc(C)cc(Oc2c(COCc3cccs3)c(C)[nH]c(=O)c2I)c1
IC50 [1]: 6.3 nM | Ratio CC50/IC50 [2]: >15849 | IC50 [3]: 6.3 nM | IC50 [4]: 31.6 nM | IC50 [5]: 50.1 nM

Cc1cc(C)cc(Oc2c(CSCc3nccs3)c(C)[nH]c(=O)c2I)c1
IC50 [1]: 7.94 nM | Ratio CC50/IC50 [2]: >12589 | IC50 [3]: 25.1 nM | IC50 [4]: 39.8 nM | IC50 [5]: 2000 nM

Cc1cc(C)cc(Oc2c(COCc3ccc(F)cc3)c(C)[nH]c(=O)c2I)c1
IC50 [1]: 7.94 nM | Ratio CC50/IC50 [2]: >12589 | IC50 [3]: 7.94 nM | IC50 [4]: 25.1 nM | IC50 [5]: 79.4 nM

Cc1cc(C)cc(Oc2c(CSCC(C)C)c(C)[nH]c(=O)c2I)c1
IC50 [1]: 7.94 nM | Ratio CC50/IC50 [2]: >12589 | IC50 [3]: 25.1 nM | IC50 [4]: 50.1 nM | IC50 [5]: 794 nM

Cc1cc(C)cc(Oc2c(CN3CCOC(CC#N)C3)c(C)[nH]c(=O)c2I)c1 (stereo not given)
IC50 [1]: 6.3 nM | Ratio CC50/IC50 [2]: >15849 | IC50 [3]: 6.3 nM | IC50 [4]: 31.6 nM | IC50 [5]: 100 nM

Cc1cc(C)cc(Oc2c(CN3CCC(OC(N)=O)CC3)c(C)[nH]c(=O)c2I)c1
IC50 [1]: 6.3 nM | Ratio CC50/IC50 [2]: 7943 | IC50 [3]: 1.99 nM | IC50 [4]: 25.1 nM | IC50 [5]: 50.1 nM

CCS(=O)(=O)Cc1c(C)[nH]c(=O)c(I)c1Oc1cc(C)cc(C)c1
IC50 [1]: 7.94 nM | Ratio CC50/IC50 [2]: >12589 | IC50 [3]: 39.8 nM | IC50 [4]: 158 nM | IC50 [5]: 794 nM

Cc1cc(C)cc(Oc2c(COCc3ccccc3)c(C)[nH]c(=O)c2I)c1
IC50 [1]: 7.94 nM | Ratio CC50/IC50 [2]: >12589 | IC50 [3]: 31.6 nM | IC50 [4]: 31.6 nM | IC50 [5]: 125 nM

Cc1cc(C)cc(Oc2c(CN3CCSCC3)c(C)[nH]c(=O)c2I)c1
IC50 [1]: 6.3 nM | Ratio CC50/IC50 [2]: >15849 | IC50 [3]: 7.94 nM | IC50 [4]: 39.8 nM | IC50 [5]: 125 nM

Cc1cc(C)cc(Oc2c(COCC3CCCO3)c(C)[nH]c(=O)c2I)c1 (stereo not given)
IC50 [1]: 7.94 nM | Ratio CC50/IC50 [2]: >12589 | IC50 [3]: 31.6 nM | IC50 [4]: 39.8 nM | IC50 [5]: 501 nM

Cc1cc(C)cc(Oc2c(CSC3CCCC3)c(C)[nH]c(=O)c2I)c1
IC50 [1]: 10 nM | Ratio CC50/IC50 [2]: >10000 | IC50 [3]: 31.6 nM | IC50 [4]: 100 nM | IC50 [5]: 630 nM

CCOC(=O)CC1CN(Cc2c(C)[nH]c(=O)c(I)c2Oc2cc(C)cc(C)c2)CCO1 (stereo not given)
IC50 [1]: 6.3 nM | Ratio CC50/IC50 [2]: >15849 | IC50 [3]: 1.99 nM | IC50 [4]: 25.1 nM | IC50 [5]: 50.1 nM

Cc1cc(C)cc(Oc2c(Cn3ccc(N)n3)c(C)[nH]c(=O)c2I)c1
IC50 [1]: 7.9 nM | Ratio CC50/IC50 [2]: >12589 | IC50 [3]: 39.8 nM | IC50 [4]: 39.8 nM | IC50 [5]: 125 nM

Cc1cc(C)cc(Sc2c(Cn3cnc(-c4ccccc4)n3)c(C)[nH]c(=O)c2I)c1
IC50 [1]: 6.3 nM | Ratio CC50/IC50 [2]: >15849 | IC50 [3]: 7.94 nM | IC50 [4]: 10 nM | IC50 [5]: 39.8 nM

Cc1cc(C)cc(Sc2c(CN(C)Cc3ccco3)c(C)[nH]c(=O)c2I)c1
IC50 [1]: 6.3 nM | Ratio CC50/IC50 [2]: >15849 | IC50 [3]: 15.8 nM | IC50 [4]: 50.1 nM | IC50 [5]: 794 nM

Cc1cc(C)cc(Sc2c(CN3CCC(C(N)=O)CC3)c(C)[nH]c(=O)c2I)c1
IC50 [1]: 5.01 nM | Ratio CC50/IC50 [2]: >19953 | IC50 [3]: 10 nM | IC50 [4]: 158 nM | IC50 [5]: 1260 nM

Cc1cc(C)cc(Sc2c(CSCC(C)C)c(C)[nH]c(=O)c2I)c1
IC50 [1]: 7.94 nM | Ratio CC50/IC50 [2]: >12589 | IC50 [3]: 10 nM | IC50 [4]: 199 nM | IC50 [5]: 2510 nM

Cc1cc(C)cc(Sc2c(CSC(C)C)c(C)[nH]c(=O)c2I)c1
IC50 [1]: 7.94 nM | Ratio CC50/IC50 [2]: >12589 | IC50 [3]: 31.6 nM | IC50 [4]: 630 nM | IC50 [5]: 3160 nM

COCC1CCN(Cc2c(C)[nH]c(=O)c(I)c2Sc2cc(C)cc(C)c2)CC1
IC50 [1]: 5.01 nM | Ratio CC50/IC50 [2]: 7943 | IC50 [3]: 19.9 nM | IC50 [4]: 630 nM | IC50 [5]: 3160 nM

Cc1cc(C)cc(Sc2c(Cn3cnc(C)c3/C=N/O)c(C)[nH]c(=O)c2I)c1
IC50 [1]: 6.3 nM | Ratio CC50/IC50 [2]: >15849 | IC50 [3]: 158 nM | IC50 [4]: 1260 nM | IC50 [5]: 3160 nM

Cc1cc(C)cc(Sc2c(CSCc3ccco3)c(C)[nH]c(=O)c2I)c1
IC50 [1]: 6.3 nM | Ratio CC50/IC50 [2]: >12589 | IC50 [3]: 5.01 nM | IC50 [4]: 39.8 nM | IC50 [5]: 1000 nM

Cc1cc(C)cc(Oc2c(CN3CCSC3)c(C)[nH]c(=O)c2I)c1
IC50 [1]: 6.3 nM | Ratio CC50/IC50 [2]: >15848 | IC50 [3]: 15.8 nM | IC50 [4]: 39.8 nM | IC50 [5]: 251 nM

Cc1cc(C)cc(Oc2c(CSCC3CCCO3)c(C)[nH]c(=O)c2I)c1 (stereo not given)
IC50 [1]: 7.94 nM | Ratio CC50/IC50 [2]: >12589 | IC50 [3]: 25.6 nM | IC50 [4]: 63 nM | IC50 [5]: 158 nM

COC1CCCN(Cc2c(C)[nH]c(=O)c(I)c2Oc2cc(C)cc(C)c2)C1 (stereo not given)
IC50 [1]: 6.3 nM | Ratio CC50/IC50 [2]: >15849 | IC50 [3]: 6.3 nM | IC50 [4]: 15.8 nM | IC50 [5]: 39.8 nM

Cc1cc(C)cc(Sc2c(CN3CCC(O)CC3)c(C)[nH]c(=O)c2I)c1
IC50 [1]: 5.01 nM | Ratio CC50/IC50 [2]: >19953 | IC50 [3]: 12.5 nM | IC50 [4]: 316 nM | IC50 [5]: 3980 nM

Cc1cc(C)cc(Oc2c(CN3CCN(C(=O)c4ccco4)CC3)c(C)[nH]c(=O)c2I)c1
IC50 [1]: 10 nM | Ratio CC50/IC50 [2]: 1585 | IC50 [3]: 25.1 nM | IC50 [4]: 125 nM | IC50 [5]: 158 nM

Cc1cc(C)cc(Oc2c(Cn3cnc(C#N)c3C#N)c(C)[nH]c(=O)c2I)c1
IC50 [1]: 10 nM | Ratio CC50/IC50 [2]: >10000 | IC50 [3]: 31.6 nM | IC50 [4]: 199 nM | IC50 [5]: 1000 nM

Cc1cc(C)cc(Sc2c(CN3CCCCC3)c(C)[nH]c(=O)c2I)c1
IC50 [1]: 6.3 nM | Ratio CC50/IC50 [2]: >15849 | IC50 [3]: 31.6 nM | IC50 [4]: 794 nM | IC50 [5]: 7940 nM

Cc1cc(C)cc(Oc2c(Cn3cc(Br)cn3)c(C)[nH]c(=O)c2I)c1
IC50 [1]: 7.94 nM | Ratio CC50/IC50 [2]: >12589 | IC50 [3]: 7.94 nM | IC50 [4]: 31.6 nM | IC50 [5]: 100 nM

Cc1cc(C)cc(Oc2c(Cn3cncc3-c3ccccc3)c(C)[nH]c(=O)c2I)c1
IC50 [1]: 6.3 nM | Ratio CC50/IC50 [2]: >15858 | IC50 [3]: 7.94 nM | IC50 [4]: 31.6 nM | IC50 [5]: 31.6 nM

Cc1cc(C)cc(Oc2c(CNC(=O)c3cc4ccccc4o3)c(C)[nH]c(=O)c2I)c1
IC50 [1]: 6.3 nM | Ratio CC50/IC50 [2]: >15849 | IC50 [3]: 199 nM | IC50 [4]: 31.6 nM | IC50 [5]: 158 nM
